Consider 18 compounds from PubChem BioAssay.

A number with no mark means an inactive call. Inconclusive results are not listed. Active and inactive are the calls of the source.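 Rule for the calls, unless noted: active = cell viability at or below a set limit in both duplicate runs, the limit being the all-compound median minus 4 SD (cut at about 23% in these data, passing the limit was not always enough); inconclusive = no clear call, values can overlap the other calls; inactive = the rest.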

Assay [1] in a line: S. cerevisiae growth inhibition in permissive medium (OD615), pilot counter-assay for S. cerevisiae lifespan shortening project, permissive growth control (AID 705;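 active = growth inhibition above 25% in both replicates, a cutoff set 3 SD above the mean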). Particulars: OD615, 24 h, at 10 µM, active compounds read high. The essentials: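 System: S. cerevisiae with engineered DeaD lifespan system. Medium: SC raffinose/galactose permissive medium. Doses: single compound dose of 10 µM, 0.25% DMSO final. Schedule: 24 h exposure, 30 °C. Measured by: OD615 turbidity read. Read-out: growth inhibition.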

A short description of assay [2]: S. cerevisiae growth inhibition in restrictive medium, OD615, pilot screen, restrictive growth control, yeast lifespan reduction project (AID 706;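 active = growth inhibition above a set limit, 3 SD over mean compound inhibition, in both replicates, cut at about 43% in these data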;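 note: modified DeaD lifespan yeast strain shifted to restrictive glucose medium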). Particulars: OD615, 48 h, at 10 µM, active compounds read high. The essentials:
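Assay system – genetically modified Saccharomyces cerevisiae, DeaD replicative lifespan assay strain · Medium – CSMM-D glucose medium · Doses – 10 µM compound, 0.25% DMSO · Times – 4 h pre-incubation, 48 h exposure at 30 °C · Signal – optical density at 615 nm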

Assay [3] can be described thus: doxorubicin toxicity protection in MRP-1 cells – H69AR cells, CellTiter-Glo, duplicate, MRP-1 activator project, pilot screen (AID 807;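 active = viability increase at or above a cutoff of the median across tested compounds plus 3 SD, cut at about 8.5% in these data, passing the limit was not always enough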;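 note: compound pretreatment 18-22 h then 72 h combined with doxorubicin; 0% = doxorubicin alone and 100% = vehicle without doxorubicin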). Particulars: H69AR viability with doxorubicin, CellTiter-Glo luminescence; at 10 µM; active compounds read high.
Assay [4] can be described thus: viability of HCT116 without oncogenic beta-catenin – human colon tumor cells, pilot screen (AID 823).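 Note: 0% = wells killed by 20 µM Hyamine and 100% = untreated DMSO cell wells.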 The settings on record: HCT116 beta-catenin knockout viability, CellTiter-Glo, 60 h; at 10 µM; active compounds read low.
The nature of assay [5]: viability of PTEN-null HCT116 cells – cell-based, HCT116 clonal line, CellTiter-Glo, pilot screen (AID 824;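 active = viability at or below 27.92% in each of two runs, the all-compound median minus 4 SD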;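 note: 0% = 20 µM Hyamine control and 100% = vehicle cell control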). The settings on record: HCT116 PTEN-deleted viability, 60 h, at 10 µM, active compounds read low.
A short description of assay [6]: RAM pathway blockade in budding yeast – dse1pr::URA3 reporter, 5-FOA selection, pilot screen (AID 869;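 active = inhibition over a set limit, the all-compound mean plus 3 SD, in both replicate runs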;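 note: 0% = DMSO wells with no growth and 100% = 10 µM 1-NA-PP1 with full growth; RAM network block rescues cells from 5-FOA so hits raise OD615 growth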). Particulars: S. cerevisiae dse1pr::URA3 5-FOA growth, OD615, 2 d; at 10 µM; active compounds read high; strain carries analog-sensitive mutant Cbk1 kinase.
The nature of assay [7]: RAM signaling pathway blockade in yeast – S. cerevisiae, Pdr1DBD-CYC8 efflux-inhibited sensitized strain, primary screen (AID 1298;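 active = RAM network inhibition above 8.4% in each of two replicates, 3 SD over the compound average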;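 note: 0% = DMSO untreated cells without growth and 100% = 10 µM 1-NA-PP1 full growth; higher means more yeast growth rescued from 5-FOA killing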). Particulars: S. cerevisiae cbk1-as DSE1-URA3 strain, 5-FOA growth OD615, 2 d; at 50 µM; active compounds read high.

As to `N=c1sccn1CC(=O)Nc1ccccc1-c1ccccc1`, the growth inhibition is -5.55% in assay [1] and -3.2% in assay [2]. Also, in assay [3], the viability increase was -2.08%. The viability in assay [4] was 94.3%; in assay [5], 95.8%. Further, the inhibition in assay [6] is 2.95%. Moreover, the RAM network inhibition in assay [7] is 3.6%.
For the compound `Cc1noc(NS(=O)(=O)c2ccc(NC(=O)CSc3nc4c(cc3C#N)CCC4)cc2)c1C`, the growth inhibition is 4.79% in assay [1] and 48% (active) in assay [2]. In addition, in assay [3], the viability increase is 1.01%. Also, the viability in assay [4] is 107%; in assay [5] it was 98.3%. The inhibition in assay [6] was 0.805%. In addition, the RAM network inhibition in assay [7] was 8.22%.
In the case of `CCN(CC)S(=O)(=O)c1ccc(C(=O)Nc2nnc(C(C)C)s2)cc1`, the growth inhibition in assay [1] is -12.7%; in assay [2], -1.79%. For the same compound, in assay [3], the viability increase was 0.3%. For the same compound, the viability is 104% in assay [4] and 95% in assay [5]. In addition, in assay [6], the inhibition is 1.25%. The RAM network inhibition in assay [7] is 4.27%.
As to `CN1CCN(C(=O)c2ccc3c(c2)N(Cc2cccc(Cl)c2)C(=O)c2ccccc2S3=O)CC1` (stereo unspecified), the growth inhibition in assay [1] was -4.92%; in assay [2] it was -10.7%. For the same compound, in assay [3], the viability increase was -3.66%. Also, the viability in assay [4] was 102%; in assay [5], 99.1%. Moreover, the inhibition in assay [6] is 0.63%. In addition, in assay [7], the RAM network inhibition was 6.41%.
For the compound `Cc1ccc(C(=O)N(Cc2nc(-c3ccc(C)cc3)no2)C(C)C)cc1`, the growth inhibition was -14.3% in assay [1] and -18.5% in assay [2]. Further, the viability increase in assay [3] was 0.77%. Moreover, the viability was 100% in assay [4] and 94.5% in assay [5]. For the same compound, the inhibition in assay [6] is 1.33%. Moreover, the RAM network inhibition in assay [7] is 5.26%.
Take `CCCn1c(CCNC(=O)c2cccs2)nc2ccccc21`: the growth inhibition in assay [1] was -1.19%; in assay [2], 4.79%. Besides, the viability increase in assay [3] was -0.97%. In addition, the viability is 94.9% in assay [4] and 91.5% in assay [5]. Further, the inhibition in assay [6] was 1.37%. In addition, the RAM network inhibition in assay [7] is 4.94%.
As for `CCCc1cc(C(=O)Nc2cc(Br)ccc2O)no1`, the results for the growth inhibition in assay [1] and in assay [2] were -4.99% and -3.92%, respectively. For the same compound, in assay [3], the viability increase was -4.83%. Further, the viability in assay [4] is 89%; in assay [5] it was 88.1%. In assay [6], the inhibition was 2.76%. In addition, in assay [7], the RAM network inhibition is 5.97%.
Consider `CCCC1(C(=O)O)NC(c2ccccc2O)C2C(=O)N(c3cccc(Cl)c3)C(=O)C21` (stereo unspecified), for which the results for the growth inhibition in assay [1] and in assay [2] were 6.45% and 7.74%, respectively. Besides, the viability increase in assay [3] is 0.1%. In addition, the figures for the viability in assay [4] and in assay [5] were 107% and 94.5%, respectively. Also, in assay [6], the inhibition is 0.955%. Further, the RAM network inhibition in assay [7] is 0.05%.
Turning to `CN(C)c1nc(N)nc(-c2ccco2)n1`, the growth inhibition was 3.19% in assay [1] and 14.2% in assay [2]. Also, the viability increase in assay [3] is 0.01%. The viability in assay [4] was 93.7%; in assay [5], 103%. Also, in assay [6], the inhibition is 0.535%. The RAM network inhibition in assay [7] is 0.21%.
Consider `COCCCN1C(=O)C(O)=C(C(=O)c2ccc(C)o2)C1c1cccc(Br)c1` (stereo unspecified), for which the growth inhibition in assay [1] is -10.6%; in assay [2] it was -3.15%. Besides, in assay [3], the viability increase is -0.41%. The viability in assay [4] and in assay [5] was 106% each time. The inhibition in assay [6] is -0.2%. The RAM network inhibition in assay [7] is 4.3%.
In the case of `O=C(CN1CCN(c2ncccn2)CC1)NCCC1=CCCCC1`, the figures for the growth inhibition in assay [1] and in assay [2] were -8.09% and -27.1%, respectively. Besides, the viability increase in assay [3] was -2.15%. The viability was 94% in assay [4] and 93.7% in assay [5]. The inhibition in assay [6] was 1.9%. In assay [7], the RAM network inhibition was 5.02%.
As for `CC1=C(C(=O)N(C)C)C(c2cccc(Cl)c2)NC(=O)N1` (stereo unspecified), the growth inhibition in assay [1] was -2.44%; in assay [2], -14.6%. Moreover, in assay [3], the viability increase is 0.18%. The values for the viability in assay [4] and in assay [5] were 99.1% and 94.9%, respectively. The inhibition in assay [6] was 2.12%. The RAM network inhibition in assay [7] was 2.17%.
On to `C=CCSc1nc2ccccc2c(=O)[nH]1`, for which the growth inhibition in assay [1] is -16.1%; in assay [2] it was -8.26%. In addition, the viability increase in assay [3] was -0.8%. For the same compound, the viability in assay [4] is 105%; in assay [5], 95.2%. Besides, the inhibition in assay [6] is 2.91%. Besides, the RAM network inhibition in assay [7] is 0.79%.
As for `COCCCNC(=O)c1c(F)c(F)c(F)c(F)c1F`, the growth inhibition in assay [1] is -11.2%; in assay [2] it was -2.95%. In assay [3], the viability increase is -1.94%. Further, the values for the viability in assay [4] and in assay [5] were 95.7% and 92.9%, respectively. The inhibition in assay [6] was 0.09%. Also, in assay [7], the RAM network inhibition is -0.98%.
In the case of `CC(CCc1ccccc1)NC(=O)c1nnc(Cc2ccc(F)cc2)o1` (stereo unspecified), the growth inhibition is -3.78% in assay [1] and 7.46% in assay [2]. In addition, the viability increase in assay [3] is 0%. For the same compound, the viability in assay [4] and in assay [5] was 95.2% in each case. Moreover, the inhibition in assay [6] was 0.95%. Further, in assay [7], the RAM network inhibition is 1.1%.
On to `CCOc1ccccc1N1C(=O)CC(N(O)c2ccccc2)C1=O` (stereo unspecified), for which the growth inhibition in assay [1] was -13.4%; in assay [2], -4.14%. Besides, the viability increase in assay [3] was -5.35%. Moreover, the figures for the viability in assay [4] and in assay [5] were 106% and 96.3%, respectively. Also, the inhibition in assay [6] was 0.17%. The RAM network inhibition in assay [7] is 12.8%.
`CCOc1ccccc1N1CCN(S(=O)(=O)CC)CC1`: the growth inhibition in assay [1] is -0.885%; in assay [2] it was 4.05%. Also, in assay [3], the viability increase was -1.83%. The values for the viability in assay [4] and in assay [5] were 94.9% and 97.6%, respectively. The inhibition in assay [6] was 0.455%. Further, the RAM network inhibition in assay [7] is 6.05%.
In the case of `Cc1onc(-c2ccccc2)c1C(=O)Nc1nnc(N2CCCCCC2)s1`, the growth inhibition in assay [1] was -15.2%; in assay [2], -12%. Further, the viability increase in assay [3] was 2%. Also, the viability in assay [4] is 101%; in assay [5], 87.5%. For the same compound, the inhibition in assay [6] is 1.23%. In addition, in assay [7], the RAM network inhibition was 3.72%.
